The series in a line: Apparent acid dissociation constant (pK) was determined. Type of series: ADME. Conditions: for pKa: read-out: pK. In outline:
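Analogue bound to apo-aspartate aminotransferase (complex formed at pH 8.3) was titrated toward lower pH by adding 2 M acetate buffer, pH 5.4. Absorption spectra were followed for the shift of the bound-coenzyme band to 420 nm, and the pK was estimated from the pH dependence of that spectral change.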

Our source for the pK and pKa values is ChEMBL document CHEMBL1122218, “Phosphonate analogues of pyridoxal phosphate with shortened side chains” (J Med Chem, 1983).

Several values for one entry are separate records, joined by “and”; a condition that tells them apart may be missing. Equal values may be shown once.

Consider `CCOP(=O)(Cc1cnc(C)c(O)c1CO)OCC`, for which the pK came out at 8.59 and the pKa was 4.53.

In the case of `CCOP(=O)(O)Cc1cnc(C)c(O)c1C=O`, the pK is 3.91 and 8.21. In the case of `CCOP(=O)(Cc1cnc(C)c(O)c1C=O)OCC`, the pK is 3.03 and 7. For `Cc1cnc(C)c(O)c1C=O`, the pK was 8.05 and the pKa came to 4.15. Turning to `Cc1ncc(CP(=O)(O)O)c(C=O)c1O`, the pK is 4.07 and 6.76 and 9.2. For `Cc1ncc(COP(=O)(O)O)c(C=O)c1O` [PYRIDOXAL PHOSPHATE ANHYDROUS], the pK is 3.62 and 6.1 and 8.33.
